The species entered for series [1] is Homo sapiens. As to the kind of experiment: Inhibition of fMLP-induced oxidative burst in a cell density of 2 x 10 e 6 cells/mL. The class given is functional, cell-based.
The species named for series [2] is Homo sapiens. As to the kind of experiment: Inhibition of fMLP-induced oxidative burst in a cell density of 5 x 10 e 5 cells/mL. The class given is functional, cell-based.
Series [3] is filed under the species Homo sapiens. As to the kind of experiment: Inhibition of fMLP-induced secretion of beta-glucurodinase (azurophilic granules). The class given is functional. In a few lines:
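Neutrophils at 5 × 10⁶/mL were primed with 5 μg/mL cytochalasin B (4 min, 37 °C), given compound in 0.1% DMSO for 3 min, then 100 nM fMLP for 15 min. Stopped on ice and pelleted. Supernatant β-glucuronidase was assayed with 4-methylumbelliferyl-β-D-glucuronide, pH 4.0, 15 min at 37 °C; fluorescence ex 365/em 460 nm. n = 3.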

For series [4], the species on record is Homo sapiens. In words: Inhibition of fMLP-induced secretion of lysozyme (azurophilic and specific granules). The class given is functional.
For series [5], the species on record is Homo sapiens. In words: Inhibition of fMLP-stimulated superoxide production in a cell density of 5 x 10 e 6 cells/mL. Format: functional, cell-based.
The species entered for series [6] is Homo sapiens. In words: Maximum Inhibition of fMLP-stimulated superoxide production in a cell density of 5 x 10 e 6 cells/mL. The class given is functional.
For series [7], the species on record is Homo sapiens. As to the kind of experiment: Maximum inhibition of MLP-induced oxidative burst in a cell density of 2 x 10 e 6 cells/mL. The class given is functional.
Series [8] is filed under the species Rattus norvegicus. In words: Inhibition of Fe(2+)/ADP-induced lipid peroxidation of rat liver microsomes. The class given is functional. In a few lines:
(§1)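 Wistar rat liver microsomes (1 mg/mL) in 50 mM potassium phosphate, pH 7.2, with 50 μM ADP and 5 μM […]. Compound or DMSO was preincubated at 25 °C (5 min per methods; legend says 3 min). Peroxidation was started with 1 mM NADPH. After 15 min, malondialdehyde was measured by thiobarbituric acid at 532 nm. Mean ± SEM, n = 3.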

The nature of series [9]: Dissociation constant in aqueous system. The class given is physicochemical.
The species named for series [10] is Homo sapiens. As to the kind of experiment: Inhibitory effect on superoxide anion formation of fMLP-stimulated neutrophils at 1 uM by cytochrome c assay. The class given is functional.
For series [11], the species on record is Homo sapiens. As to the kind of experiment: Inhibitory effect on superoxide anion formation of fMLP-stimulated neutrophils at 1 uM by cytochrome c assay; Did not inhibit or weakly inhibited. Format: functional.
A short description of series [12]: Dissociation constant in aqueous solution. Format: physicochemical.
The species named for series [13] is Homo sapiens. In words: Tested for inhibition of fMLP induced secretion of lysozyme from human neutrophil cells; Did not influence or inactive. Format: functional, cell-based.
For series [14], the species on record is Rattus norvegicus. In words: Tested for inhibition of lipid peroxidation in rat liver microsomes. Format: functional. In a few lines: as §1

Calls of active or inactive are those of the source. No cut-off for these calls is given here.

Take `CCCCCCCCCCCCCCCCSCC(O)C1OC(O)=C(OC)C1=O` (stereo not drawn): the concentration for half-maximal inhibition (IC50) in the series listed under Homo sapiens [1] amounted to 1.25 µM; in the series filed under Homo sapiens [2], 0.6 µM; in the series listed under Homo sapiens [3], 7 µM; in the series filed under Homo sapiens [4], 2.5 µM; in the series filed under Homo sapiens [5], 3.7 µM; in the series filed under Rattus norvegicus [8], 2 µM. Also, the Max inhibition concentration in the series filed under Homo sapiens [6] came to 10 µM; in the series listed under Homo sapiens [7], 5 µM. Besides, the pKa in series [9] was found to be 3.32. Also, in the series filed under Homo sapiens [10], the inhibition at 1 µM was 80%.
As for `COC1=C(O)OC(C(O)CSc2ccccc2)C1=O` (stereo not drawn), the inhibition result in the series listed under Homo sapiens [11] was “Did not inhibit or weakly inhibited”.
Compound `CCCCCCCCCCCCCCCCSCC(O)C1OC(=O)C(O)=C1OC` (stereo not drawn) registered a pKa in series [12] of 7.7. Also, the inhibition result in the series filed under Homo sapiens [13] was “inactive”.
With `CCCCCCCCSCC(O)C1OC(O)=C(OC)C1=O` (stereo not drawn), the inhibition entry in the series listed under Homo sapiens [11] is “Did not inhibit or weakly inhibited”.
With `CCCCCCCCCCCCSCC(O)C1OC(O)=C(OC)C1=O` (stereo not drawn), the inhibition result in the series filed under Homo sapiens [11] is “Did not inhibit or weakly inhibited”. Also, inhibition in the series listed under Rattus norvegicus [14] was half-maximal at 2.5 µM (IC50).
In the case of `CCCCCCCCCCCCCCCCSCC(O)C1OC(=O)C(OC)=C1OC` (stereo not drawn), the inhibition entry in the series filed under Homo sapiens [11] is “Did not inhibit or weakly inhibited”.
For `CCCCCCCCCCCCCCCCCCSCC(O)C1OC(O)=C(OC)C1=O` (stereo not drawn), testing at 1 µM in the series listed under Homo sapiens [10] gave an inhibition of 40%.

As a reminder, the IC50 is the point on the concentration scale where inhibition reaches its midpoint. The pKa is the pH at which an ionisable group is half protonated. Lower therefore signals a stronger acid or weaker base. The term inhibition denotes the relative decrease from the control value, in per cent.

The record behind these values is ChEMBL document CHEMBL1126553, “Antioxidant and neutrophil-inhibiting properties of new 2-O-methyl-6-(alkylthio)ascorbic acid derivatives” (J Med Chem, 1993).
